The structures appear in SMILES notation.

One data set in a line: Antiglycation activity of compound assessed as inhibition of BSA-derived advance glycated end product formation after 7 days by spectrofluorimeter. The data set is classed as physicochemical.
Conditions: not given; call rule not given here
Put shortly:
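BSA (10 mg/mL) mixed with anhydrous glucose (50 mg/mL) and test sample in equal parts, in sodium phosphate buffer pH 7.4 (67 mM Na2HPO4, 3 mM sodium azide), incubated 37 °C for 7 days. Protein precipitated with TCA and centrifuged, pellet washed with 10% TCA, then redissolved in PBS. AGE fluorescence read at excitation 370 nm, emission 440 nm. % inhibition computed against glycated control (BSA + glucose + buffer).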
For the compound `Cc1cccc(C)c1NC(=O)Nc1ccccc1`, the IC50 entry is listed as “Not Active”.

For `Cc1cc(C)cc(NC(=O)Nc2ccccc2)c1`, the IC50 entry is reported as “Not Active”.

Take `Cc1ccc(NC(=O)Nc2cccc(Cl)c2)c(C)c1`: the IC50 entry is on record as “Not Active”.

Regarding `Cc1ccc(NC(=O)Nc2cccc(Cl)c2)cc1C`, the IC50 entry is “Not Active”.

On to `Cc1ccc(C)c(NC(=O)Nc2cccc(Cl)c2)c1`, for which the half-inhibitory concentration (IC50) entry was “Not Active”.

Take `Cc1cccc(C)c1NC(=O)Nc1cccc(Cl)c1`: the IC50 result is “Not Active”.

As for `Cc1cccc(NC(=O)Nc2cccc(Cl)c2)c1C`, the IC50 result was “Not Active”.

With `Cc1cccc(NC(=O)Nc2ccccc2)c1C`, the IC50 result is recorded as “Not Active”.

Turning to `Cc1ccc(NC(=O)Nc2ccccc2)c(C)c1`, the IC50 result is “Not Active”.

Consider `Cc1ccc(C)c(NC(=O)Nc2ccccc2)c1`, for which the IC50 result is given as “Not Active”.

Still in this data set, the particulars now being: read-out: IC50.
Consider `O=C(Nc1ccccc1)Nc1cccc(Br)c1`, for which the IC50 turned out to be 4.26 µM.

On to `COc1ccc(NC(=O)Nc2ccccc2)cc1`, for which the IC50 worked out at 8.4 µM.

As to `O=C(Nc1cccc(Cl)c1)Nc1ccccc1Br`, the IC50 stood at 6.6 µM.

Turning to `COc1cccc(NC(=O)Nc2cccc(Cl)c2)c1`, the IC50 turned out to be 5.8 µM.

`Cc1ccc(NC(=O)Nc2ccccc2)cc1C`: the IC50 came out at 9 µM.

Consider `O=C(Nc1ccccc1)Nc1ccc(Cl)c(Cl)c1`, for which the IC50 was determined as 838 µM.

As for `O=C(Nc1cccc(Cl)c1)Nc1cccc(Br)c1`, the IC50 stood at 8.16 µM.

As to `O=C(Nc1ccc(Br)cc1)Nc1cccc(Cl)c1`, the IC50 worked out at 6.4 µM.

Turning to `COc1ccccc1NC(=O)Nc1cccc(Cl)c1`, the IC50 was found to be 7.02 µM.

For the compound `COc1cccc(NC(=O)Nc2ccccc2)c1`, the 50% inhibitory concentration (IC50) stood at 229 µM.

Regarding `Cc1cc(C)cc(NC(=O)Nc2cccc(Cl)c2)c1`, the IC50 came to 906 µM.

Consider `COc1ccc([N+](=O)[O-])cc1NC(=O)Nc1cccc(Cl)c1`, for which the IC50 was 408 µM.

As for `O=C(Nc1ccccc1)Nc1cccc([N+](=O)[O-])c1`, the IC50 stood at 7.27 µM.

On to `COc1ccc([N+](=O)[O-])cc1NC(=O)Nc1ccccc1`, for which the IC50 is 162 µM.

In the case of `O=C(Nc1ccccc1)Nc1ccccc1Br`, the IC50 worked out at 120 µM.

With `O=C(Nc1ccccc1)Nc1ccc(Br)cc1`, the IC50 amounted to 6.1 µM.

Regarding `COc1ccc(NC(=O)Nc2cccc(Cl)c2)cc1`, the IC50 stood at 7.14 µM.

Turning to `O=C(Nc1cccc(Cl)c1)Nc1ccc(Cl)c(Cl)c1`, the IC50 worked out at 15.2 µM.

Turning to `C[C@@H]1O[C@@H](OC[C@H]2O[C@@H](Oc3c(-c4ccc(O)c(O)c4)oc4cc(O)cc(O)c4c3=O)[C@H](O)[C@@H](O)[C@@H]2O)[C@H](O)[C@H](O)[C@H]1O` [RUTIN], the IC50 came to 41.9 µM.

What is called IC50 is the concentration that inhibits the measured activity by half.

Source of the values: ChEMBL document CHEMBL1152798, “Unsymmetrically disubstituted urea derivatives: a potent class of antiglycating agents” (Bioorg Med Chem, 2009).
